Measured values pooled from the literature.
Target: Serine/threonine-protein kinase 38 (STK38, Homo sapiens, UniProt Q15208)

| Structure (SMILES) | assay | test system | setting | quantity | result |
| --- | --- | --- | --- | --- | --- |
| CCN1CCN(Cc2ccc(NC(=O)c3ccc(C)c(/C=C/c4cnc5[nH]ccc5c4OC)c3)cc2C(F)(F)F)CC1 | target engagement in cells, inhibitor, chemoproteomics | A-375 | 0.5 µM | inhibition | -0.843% |
| Cc1nc(Cc2cccc(C(F)(F)F)c2)sc1-c1ccc(C(N)=O)nc1 | cell-free assay, competition with immobilised ligand |  | 1 µM | remaining binding | 81% |
| Cn1c2c(Cl)c(Cl)ccc2c2cc[nH]c(=O)c21 | thermal stability, DSF |  | 10 µM | ΔTm | 0 °C |
| CCN1CCN(Cc2ccc(NC(=O)c3ccc(C)c(Oc4ccnc5[nH]ccc45)c3)cc2C(F)(F)F)CC1 | target engagement in cells, inhibitor, chemoproteomics | A-375 | 50 nM | inhibition | -11.4% |
| Cn1c2c(c3ccc(Cl)c(Cl)c31)C(C#N)C1(CCOCC1)NC2=O (stereo not shown) | thermal stability, DSF |  | 10 µM | ΔTm | 0 °C |
| O=C(Nc1cnc(Oc2ccc(F)cc2)nc1)N1CCc2ncccc2[C@@H]1c1ccc(F)cc1 | cell-free assay, competition with immobilised ligand |  | 1 µM | remaining binding | 91% |
| Nc1ncnc2occ(-c3ccc(NC(=O)Nc4cc(C(F)(F)F)ccc4F)cc3)c12 | cell-free assay, inhibitor |  | 20 µM | remaining signal | 31% |
| CC/C(=N\NC(=O)NCc1cccc(O)c1)c1ccc(O)c(C)c1O | enzyme activity, inhibitor |  | 0.1 µM | inhibition | 18.8% |
| CCN1CCC2(CC1)NC(=O)c1c(c3ccc(Cl)c(Cl)c3n1C)C2C#N (racemic) | thermal stability, DSF |  | 10 µM | ΔTm | 0.1 °C |
| c1ccc(N2CCN(Cc3nc4ccccc4[nH]3)CC2)nc1 | binding, competition with immobilised ligand |  | 1 µM | remaining binding | 89% |
| COc1cc2c(N3CCN(C(=O)Nc4ccc(OC(C)C)cc4)CC3)ncnc2cc1OCCCN1CCCCC1 | cell-free assay |  | 0.5 µM | remaining signal | 99.1% |
| Cn1c2c(Cl)c(Cl)ccc2c2cn[nH]c(=O)c21 | thermal stability, DSF |  | 10 µM | ΔTm | 0 °C |
| CC(C)(O)[C@H]1CC[C@H](Nc2ccc3ncc(-c4cccc(C(F)(F)F)c4)n3n2)CC1 | enzyme activity, inhibitor |  | 1 µM | remaining activity | 96.7% |
| O=C1NC(=O)c2cc(Nc3ccc(F)cc3)c(Nc3ccc(F)cc3)cc21 | cell-free assay |  | 0.5 µM | remaining signal | 85.5% |
| Cc1c(NC(=O)c2cc(C(N)=O)nc3cc(F)ccc23)c(C(F)(F)F)nn1Cc1ccc(C#N)cc1 | cell-free assay, competition with immobilised ligand |  | 1 µM | remaining binding | 94% |
| Cn1c2c(Cl)c(Cl)ccc2c2cc(N)[nH]c(=O)c21 | thermal stability, DSF |  | 10 µM | ΔTm | -0.2 °C |
| Cc1cc(NC(=O)c2cccc(S(F)(F)(F)(F)F)c2)cc(-n2ccn3nc(-c4cccnc4)cc23)c1 | cell-free assay, competition with immobilised ligand |  | 1 µM | remaining binding | 92.3% |
| c1nc2c(Nc3ccc4c(c3)OCCO4)nc(Nc3ccc4c(c3)OCCO4)nc2[nH]1 | enzyme activity, inhibitor |  | 10 µM | activity vs control | 73% |
| Cc1sc(C(=O)NC2COC2)cc1-n1cc(NC(=O)Nc2c(F)cccc2Cl)cn1 | enzyme activity, inhibitor |  | 10 µM | remaining activity | 91.5% |
